Assay type in all cases: functional
In test [1] the test system is Rattus norvegicus. Nature of the test: Analgesic activity in Wistar albino rat assessed as thermal-stimulus induced tail flick latency time at 20 mg/kg measured after 90 mins (reference value: 3.25 +/- 0.005 secs). A general note: Thermal pain tests record how soon the animal reacts.
For test [2], the system named is Rattus norvegicus. Nature of the test: Analgesic activity in Wistar albino rat assessed as thermal-stimulus induced tail flick latency time at 20 mg/kg measured after 60 mins (reference value: 3.34 +/- 0.005 secs).
Test [3] concerns Rattus norvegicus. Briefly: Analgesic activity in Wistar albino rat assessed as thermal-stimulus induced tail flick latency time at 20 mg/kg measured after 30 mins (reference value: 3.23 +/- 0.005 secs).
The test system of test [4] is Rattus norvegicus. Nature of the test: Antiinflammatory activity in Wistar albino rat assessed as reduction of carrageenan-induced paw edema at 20 mg/kg, po measured after 2 hrs by plethysmometer. The arrangement: scale not given: the % may be the effect or the level left. In a few lines:
(§1)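 Rats 150e200 g dosed orally with test suspension 20 mg/kg, control given 1 mL of 1% carboxymethyl cellulose suspension. After 30 min, 0.1 mL of 1% carrageenan in normal saline injected subcutaneously into the sub-plantar region of the right hind paw. Paw volume read by plethysmometer at 0 h, 30, 60 and 120 min. Data as mean, one-way ANOVA then Dunnett's t-test.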

For test [5], the system named is Rattus norvegicus. Briefly: Antiinflammatory activity in Wistar albino rat assessed as reduction of carrageenan-induced paw edema at 20 mg/kg, po measured after 1 hr by plethysmometer. The arrangement: scale not given: the % may be the effect or the level left. In short, it runs like this:
as §1
On the technique in general: In the carrageenan paw model, swelling and tenderness develop within hours.

The subject of test [6] is Rattus norvegicus. Nature of the test: Antiinflammatory activity in Wistar albino rat assessed as reduction of carrageenan-induced paw edema at 20 mg/kg, po measured after 30 mins by plethysmometer. The arrangement: scale not given: the % may be the effect or the level left. In a few lines:
as §1

Structures are written as SMILES.

Regarding `CC(C)Cc1ccc(C(C)c2n[nH]c(=S)n2/N=C/c2c([O-])on[n+]2-c2ccccc2)cc1` (centres undefined), the Time in the test on Rattus norvegicus [1] was 6.6 s; in the test on Rattus norvegicus [2], 6.24 s; in the test with Rattus norvegicus [3] it was 5.76 s. Further, the results for the Activity in the test on Rattus norvegicus [4], in the test on Rattus norvegicus [5] and in the test on Rattus norvegicus [6] were 50.2%, 39.4% and 32.9%, respectively.
As for `Cc1ccc(-[n+]2noc([O-])c2/C=N/n2c(C(C)c3ccc(CC(C)C)cc3)nn(CN3CCOCC3)c2=S)cc1` (centres undefined), the results for the Time in the test with Rattus norvegicus [1], in the test on Rattus norvegicus [2] and in the test on Rattus norvegicus [3] were 7.12 s, 5.91 s and 5.15 s, respectively. Moreover, the Activity was found to be 66.6% with Rattus norvegicus [4], 53% in the test with Rattus norvegicus [5] and 41.9% in the test on Rattus norvegicus [6].
For `Cc1ccc(-[n+]2noc([O-])c2/C=N/n2c(C(C)c3ccc(CC(C)C)cc3)nn(CN3CCN(c4ccccc4)CC3)c2=S)cc1` (centres undefined), the figures for the Time in the test on Rattus norvegicus [1], in the test on Rattus norvegicus [2] and in the test with Rattus norvegicus [3] were 5.35 s, 4.41 s and 4.15 s, respectively. Besides, the Activity with Rattus norvegicus [4] turned out to be 40.2%; in the test on Rattus norvegicus [5], 35.9%; in the test with Rattus norvegicus [6], 31.5%.
In the case of `Cc1ccc(-[n+]2noc([O-])c2/C=N/n2c(C(C)c3ccc(CC(C)C)cc3)nn(CN3CCCCC3)c2=S)cc1` (centres undefined), the Time stood at 5.1 s with Rattus norvegicus [1], 4.31 s in the test with Rattus norvegicus [2] and 3.92 s in the test with Rattus norvegicus [3]. The results for the Activity in the test with Rattus norvegicus [4], with Rattus norvegicus [5] and in the test with Rattus norvegicus [6] were 54.1%, 46.9% and 39.1%, respectively.
With `CCN1CCN(Cn2nc(C(C)c3ccc(CC(C)C)cc3)n(/N=C/c3c([O-])on[n+]3-c3ccccc3)c2=S)CC1` (centres undefined), the Time in the test with Rattus norvegicus [1] stood at 6.41 s; in the test with Rattus norvegicus [2] it was 5.39 s; in the test on Rattus norvegicus [3] it was 4.4 s. The Activity with Rattus norvegicus [4] is 54.5%; with Rattus norvegicus [5], 46.9%; with Rattus norvegicus [6], 38.7%.
With `CC(C)Cc1ccc(C(C)c2nn(CN3CCOCC3)c(=S)n2/N=C/c2c([O-])on[n+]2-c2ccccc2)cc1` (centres undefined), the Time stood at 6.9 s in the test on Rattus norvegicus [1], 6.1 s in the test with Rattus norvegicus [2] and 4.92 s in the test on Rattus norvegicus [3]. Also, the Activity with Rattus norvegicus [4] worked out at 65.3%; in the test with Rattus norvegicus [5], 55.3%; in the test with Rattus norvegicus [6], 43.7%.
`COc1ccc(-[n+]2noc([O-])c2/C=N/n2c(C(C)c3ccc(CC(C)C)cc3)nn(CN3CCCCC3)c2=S)cc1` (centres undefined): the results for the Time with Rattus norvegicus [1], with Rattus norvegicus [2] and in the test with Rattus norvegicus [3] were 6.26 s, 5.55 s and 4.61 s, respectively. The results for the Activity in the test with Rattus norvegicus [4], with Rattus norvegicus [5] and in the test with Rattus norvegicus [6] were 56.2%, 48.6% and 42.7%, respectively.
Turning to `CC(C)=CCN1CC[C@]2(C)c3cc(O)ccc3C[C@H]1[C@H]2C` [(+)-PENTAZOCINE], the Time with Rattus norvegicus [1] is reported as 7.45 s; with Rattus norvegicus [2], 6.95 s; in the test with Rattus norvegicus [3], 6.25 s.
For the molecule `Cc1ccc(-[n+]2noc([O-])c2/C=N/n2c(C(C)c3ccc(CC(C)C)cc3)nn(CN3CCN(C)CC3)c2=S)cc1` (centres undefined), the Time in the test with Rattus norvegicus [1] was determined as 6.21 s; with Rattus norvegicus [2], 5.25 s; with Rattus norvegicus [3], 4.52 s. Further, the Activity with Rattus norvegicus [4] was determined as 56.2%; with Rattus norvegicus [5] it was 48.7%; in the test on Rattus norvegicus [6], 36.5%.
As for `Cc1ccc(-[n+]2noc([O-])c2/C=N/n2c(C(C)c3ccc(CC(C)C)cc3)n[nH]c2=S)cc1` (centres undefined), the Time in the test on Rattus norvegicus [1] was determined as 6.92 s; with Rattus norvegicus [2] it was 6.11 s; in the test on Rattus norvegicus [3], 4.99 s. The results for the Activity in the test on Rattus norvegicus [4], in the test on Rattus norvegicus [5] and in the test with Rattus norvegicus [6] were 55.4%, 46.9% and 39.2%, respectively.
Take `COc1ccc(-[n+]2noc([O-])c2/C=N/n2c(C(C)c3ccc(CC(C)C)cc3)nn(CN3CCOCC3)c2=S)cc1` (centres undefined): the Time in the test with Rattus norvegicus [1] was 6.82 s; in the test with Rattus norvegicus [2], 5.92 s; in the test on Rattus norvegicus [3], 4.77 s. Also, the Activity came to 65.8% in the test on Rattus norvegicus [4], 57% with Rattus norvegicus [5] and 49% in the test with Rattus norvegicus [6].
In the case of `CC(C)Cc1ccc(C(C)c2nn(CN3CCN(c4ccccc4)CC3)c(=S)n2/N=C/c2c([O-])on[n+]2-c2ccccc2)cc1` (centres undefined), the Time with Rattus norvegicus [1] is on record as 6.05 s; in the test with Rattus norvegicus [2], 5.03 s; in the test with Rattus norvegicus [3], 4.19 s. Further, the Activity is 38.5% in the test with Rattus norvegicus [4], 34.2% in the test on Rattus norvegicus [5] and 27.9% in the test with Rattus norvegicus [6].
On to `CC(C)Cc1ccc(C(C)c2nn(CN3CCCCC3)c(=S)n2/N=C/c2c([O-])on[n+]2-c2ccccc2)cc1` (centres undefined), for which the Time in the test with Rattus norvegicus [1] is recorded as 6.8 s; in the test on Rattus norvegicus [2], 5.73 s; with Rattus norvegicus [3], 4.56 s. Moreover, the Activity is listed as 67.9% in the test on Rattus norvegicus [4], 56.1% in the test on Rattus norvegicus [5] and 45% with Rattus norvegicus [6].
Consider `COc1ccc(-[n+]2noc([O-])c2/C=N/n2c(C(C)c3ccc(CC(C)C)cc3)n[nH]c2=S)cc1` (centres undefined), for which the Time amounted to 7.23 s in the test with Rattus norvegicus [1], 6.3 s with Rattus norvegicus [2] and 5.41 s in the test with Rattus norvegicus [3]. Besides, the Activity with Rattus norvegicus [4] came to 64%; with Rattus norvegicus [5] it was 55.2%; with Rattus norvegicus [6], 48.6%.
For the molecule `COc1ccc2c(c1)c(CC(=O)O)c(C)n2C(=O)c1ccc(Cl)cc1` [INDOMETHACIN], the values for the Activity in the test with Rattus norvegicus [4], in the test with Rattus norvegicus [5] and in the test with Rattus norvegicus [6] were 70.1%, 65.8% and 58.1%, respectively.

The record behind these values is ChEMBL document CHEMBL2040754, “Regioselective reaction: synthesis, characterization and pharmacological activity of some new Mannich and Schiff bases containing sydnone” (2012).
